The subject of test [1] is Candida albicans. The experiment in a line: Antifungal activity against Candida albicans at 100 ug/mL by bioautographic agar overlay method. Format: functional, organism-based.
The test system of test [2] is Staphylococcus aureus. Put plainly: Antibacterial activity against Staphylococcus aureus at 100 ug/mL by bioautographic agar overlay method. Format: functional, organism-based.
In test [3] the test system is Bacillus subtilis. The experiment in a line: Antibacterial activity against Bacillus subtilis at 100 ug/mL by bioautographic agar overlay method. Format: functional, organism-based.
Another test concerns Saccharomyces cerevisiae. The experiment in a line: Antifungal activity against Saccharomyces cerevisiae by bioautographic agar overlay method. Format: functional. In a few lines:
(§1)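 Nutrient agar inoculated with the pure microbial culture was poured over the plates, which were incubated appropriately. Bacterial or fungal growth inhibition was scored by bioautography.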

Another test concerns Escherichia coli. The experiment in a line: Antibacterial activity against Escherichia coli by bioautographic agar overlay method. Format: functional. A digest of the protocol: as §1
Test [4] concerns Staphylococcus aureus. The experiment in a line: Antibacterial activity against Staphylococcus aureus by bioautographic agar overlay method. Format: functional. In a few lines:
as §1

For test [5], the system named is Bacillus subtilis. Put plainly: Antibacterial activity against Bacillus subtilis by bioautographic agar overlay method. Format: functional. A digest of the protocol:
as §1

For the next test, the system named is Pseudomonas aeruginosa. Put plainly: Antibacterial activity against Pseudomonas aeruginosa by bioautographic agar overlay method. Format: functional. A digest of the protocol:
as §1

Test [6] has as its system Candida albicans. Put plainly: Antifungal activity against Candida albicans by bioautographic agar overlay method.

Molecules are shown by their SMILES. ≈ marks a conversion by molar mass, not a printed value. Calls of active or inactive are those of the source. The rule behind the calls is not given here.

As for `CC(c1ccccc1)N1C(=O)C(c2ccccc2)(c2ccccc2)C12C(=O)N(C)c1ccccc12` (stereo unspecified), the result with Candida albicans [1], in the test with Staphylococcus aureus [2] and in the test with Bacillus subtilis [3] was inactive.
With `CN1C(=O)C2(c3ccccc31)N(C(c1ccccc1)c1ccccc1)C(=O)C2(c1ccccc1)c1ccccc1` (stereo unspecified), the outcome in the test with Candida albicans [1], in the test with Staphylococcus aureus [2] and in the test on Bacillus subtilis [3] was inactive. In addition, in the test on Saccharomyces cerevisiae, the MIC came out at 10 µg/mL (≈ 19.2 µM).
As to `CC(C)N1C(=O)C(c2ccccc2)(c2ccccc2)C12C(=O)N(C)c1ccccc12` (stereo unspecified), the result in the test on Candida albicans [1], with Staphylococcus aureus [2] and in the test with Bacillus subtilis [3] was inactive. For the same compound, 50 µg/mL (≈ 126 µM) was the least that counted as inhibitory against Saccharomyces cerevisiae (MIC).
With `Cc1ccc(C2(c3ccc(C)cc3)C(=O)N(C(C)c3ccccc3)C23C(=O)N(C)c2ccccc23)cc1` (stereo unspecified), the result with Candida albicans [1], with Staphylococcus aureus [2] and with Bacillus subtilis [3] was inactive.
Turning to `COc1ccc(C2(c3ccc(OC)cc3)C(=O)N(C(C)C)C23C(=O)N(C)c2ccccc23)cc1` (stereo unspecified), the result in the test with Candida albicans [1], in the test on Staphylococcus aureus [2] and in the test on Bacillus subtilis [3] was inactive. The compound also displayed an MIC with Saccharomyces cerevisiae of 50 µg/mL (≈ 110 µM).
In the case of `Cc1ccc(C2(c3ccc(C)cc3)C(=O)N(C3CCCCC3)C23C(=O)N(C)c2ccccc23)cc1` (stereo unspecified), the result in the test with Candida albicans [1], in the test on Staphylococcus aureus [2] and in the test with Bacillus subtilis [3] was inactive. This compound also registered an MIC in the test on Escherichia coli of 100 µg/mL (≈ 215 µM).
On to `O=C(N[C@H](CO)[C@H](O)c1ccc([N+](=O)[O-])cc1)C(Cl)Cl` [CHLORAMPHENICOL], for which the MIC in the test with Escherichia coli, in the test with Staphylococcus aureus [4] and in the test on Bacillus subtilis [5] was 0.1 µg/mL (≈ 0.309 µM) each time.
Regarding `COc1ccc(C2(c3ccc(OC)cc3)C(=O)N(C(c3ccccc3)c3ccccc3)C23C(=O)N(C)c2ccccc23)cc1` (stereo unspecified), the outcome in the test on Candida albicans [1], in the test on Staphylococcus aureus [2] and in the test on Bacillus subtilis [3] was inactive. Moreover, the MIC in the test with Escherichia coli and in the test on Saccharomyces cerevisiae was 50 µg/mL (≈ 86.1 µM) each time.
Consider `Cc1ccc(C2(c3ccc(C)cc3)C(=O)N(C(C)C)C23C(=O)N(C)c2ccccc23)cc1` (stereo unspecified), for which the result in the test on Candida albicans [1], in the test with Staphylococcus aureus [2] and in the test on Bacillus subtilis [3] was inactive. For the same compound, the MIC with Escherichia coli stood at 10 µg/mL (≈ 23.6 µM); against Pseudomonas aeruginosa, 50 µg/mL (≈ 118 µM); in the test with Saccharomyces cerevisiae, 50 µg/mL (≈ 118 µM).
`CN1C(=O)C2(c3ccccc31)N(C1CCCCC1)C(=O)C2(c1ccccc1)c1ccccc1` (stereo unspecified): the outcome in the test on Candida albicans [1], in the test with Staphylococcus aureus [2] and in the test with Bacillus subtilis [3] was inactive. Besides, the MIC with Escherichia coli was 100 µg/mL (≈ 229 µM).
For the compound `Cc1ccc(C2(c3ccc(C)cc3)C(=O)N(C(c3ccccc3)c3ccccc3)C23C(=O)N(C)c2ccccc23)cc1` (stereo unspecified), the result in the test on Candida albicans [1], with Staphylococcus aureus [2] and in the test with Bacillus subtilis [3] was inactive. This compound also returned an MIC with Saccharomyces cerevisiae of 100 µg/mL (≈ 182 µM).
As for `Clc1ccc(COC(Cn2ccnc2)c2ccc(Cl)cc2Cl)c(Cl)c1` (stereo unspecified) [MICONAZOLE], the MIC in the test on Candida albicans [6] and against Saccharomyces cerevisiae was 0.1 µg/mL (≈ 0.24 µM) each time.

As a reminder, the MIC is the lowest concentration that inhibits growth of the organism. Read a low MIC as greater potency.

Values taken from ChEMBL document CHEMBL1137692, “Synthesis and antimicrobial activity of new 1-alkyl/cyclohexyl-3,3-diaryl-1'-methylspiro[azetidine-2,3'-indoline]-2',4-diones” (2009).
